Rows were chosen to be rich in hits. Some 1.8% of all compounds tested hit in one or more screens of this group.
697 NFkB inh – inhibitors of PMA/ionomycin-induced NF-kB reporter, 697 cells, primary screen, B-cell NF-kB inhibitor project, cell-based, luminescence, uHTS | AID 435022, 2010 | 697 B-cell NF-kB luciferase reporter, 16 h | inhibition, % at 4 µM | actives 0.33% (n = 330,000); in the data active means inhibition above about 35%
H9c2 TAG inh – inhibitors of triacylglycerol accumulation, primary screen, cell-based, uHTS, fluorescence, H9c2 | H9c2 cells, Nile Red lipid (TAG) fluorescence; cells loaded with 200 µM oleic acid | AID 651582, 2012 | actives 0.66% (n = 230,000) | inhibition, % at 12.5 µM;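 active means pattern-corrected inhibition of lipid staining of at least 50% with the nuclear-stain viability signal not falling by more than 50%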
Hep lipid drop – inhibitors of hepatocyte lipid droplet formation, primary screen, imaging, high-throughput imaging, BODIPY stain; AML12 mouse hepatocytes, oleate lipid droplets; inhibition, % at 6.5 µM; actives 0.4% (n = 240,000); AID 1656, 2009;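 active means lipid droplet intensity inhibited by at least 50%, with more than 500 cells counted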
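Test system: AML12 mouse liver cells; schedule: overnight exposure; technique: high-content imaging of BODIPY-stained droplets and DAPI nuclei; read-out: % inhibition of corrected integrated BODIPY droplet signal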
Jurkat NFkB inh – inhibitors of induced NF-kB luciferase reporter, primary screen, TCR NF-kB activation inhibitor project, cell-based, luminescence, uHTS. Jurkat, PMA/ionomycin-induced NF-kB luciferase reporter. inhibition, % at 4 µM. actives 0.53% (n = 330,000). AID 435003, 2010; in the data active means inhibition above about 50%
Gli-Sufu antag – Gli-Sufu pathway antagonists, primary screen, luciferase luminescence, Sufu-KO-LIGHT cells, uHTS. Sufu-KO-LIGHT fibroblasts, Gli luciferase reporter luminescence. inhibition, % at 5 µM. actives 0.74% (n = 340,000);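 active means inhibition above about 55%, limit read from the data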
iPSC survival up – enhancers of single-cell hiPSC survival, primary screen, ATPlite luminescence. 100% = ROCK inhibitor wells, 0% = DMSO. survival enhancement, % at 20 µM. actives 0.044% (n = 360,000). AID 602274, 2012; in the data active means survival enhancement above about 18%;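 further: cells exposed to compounds for 16 hours before the ATP read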
TAG conf – triacylglycerol accumulation inhibitors, retest, confirmation, cell-based, single concentration, Nile Red fluorescence, H9c2; shares compounds with H9c2 TAG inh; H9c2 lipid accumulation; cells loaded with 200 µM oleic acid; inhibition, % at 12.5 µM; actives 71% (n = 990); AID 651629, 2012;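 active means mean inhibition across replicates of 40% or more; inactive means mean inhibition below 40%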
Large screens that a line does not name were inactive (follow-up assays come after a bar, where shown).

COCn1ccnc1C(O)(c1ccc(OC)cc1)c1ccc(OC)cc1	none (no result: H9c2 TAG inh)
Cc1[nH]c2ccccc2c1/C=N/NC(=O)c1cc(-c2ccccc2)n[nH]1	none
CC(/C=N/NC(=O)c1n[nH]c2c1CCC2)=C\c1ccccc1	H9c2 TAG inh 72, Hep lipid drop inconclusive | TAG conf inactive
Cc1c(CCC(=O)O)c(=O)oc2c(C)c(OCc3cc4c(cc3Cl)OCO4)ccc12	none
CC(=O)NC1(c2ccccc2)CCN(CC(=O)N2CCC(C)CC2)CC1	none
CCN1CCN(c2cc(C)c3cc(NC(=O)c4ccc(Br)o4)ccc3n2)CC1	H9c2 TAG inh 58 (no result: Hep lipid drop) | TAG conf inactive
O=C1COc2ccc(C(=O)CSc3nc4ccccc4c(=O)n3-c3ccc(Cl)c(Cl)c3)cc2N1	H9c2 TAG inh 61 | TAG conf 66
COc1ccc(CNC(=O)C2CCN(c3nc(-c4ccccc4)nc4c3CCC4)CC2)cc1	H9c2 TAG inh 52 | TAG conf 41
CC(C)(Oc1ccc(Cl)cc1)C(=O)Nc1ccc2oc(-c3ccncc3)nc2c1	H9c2 TAG inh 57 | TAG conf 46
CC(C)(C)NC(=O)C(c1ccc(-c2ccccc2)cc1)N(C[C@H]1CC[C@@H]([C@@H]2CC[C@H](CO)O2)O1)C(=O)c1ccc2ccccc2c1 (stereo partly drawn)	H9c2 TAG inh 65 (no result: Hep lipid drop, Jurkat NFkB inh) | TAG conf 82
O=C(NCc1cccnc1)c1ccc(NS(=O)(=O)c2ccc(F)cc2)cc1	none
C=C(C)c1cccc(C(C)(C)NC(=O)N2CCC(C(N)=O)CC2)c1	H9c2 TAG inh 59 (no result: Gli-Sufu antag) | TAG conf inactive
COc1ccc2nc(NC(=O)C3CCCN(S(=O)(=O)c4c(C)noc4C)C3)sc2c1 (stereo not drawn)	none
COc1cc(-c2nnc3n2N=C(c2ccccc2)CS3)cc(OC)c1OC	H9c2 TAG inh 90 (no result: Hep lipid drop) | TAG conf 66
O=C(Nc1ccc(-c2csc(Nc3cccc(C(F)(F)F)c3)n2)cc1)c1cc([N+](=O)[O-])cc(C(F)(F)F)c1	H9c2 TAG inh 71 | TAG conf 68
CC(=O)Nc1cc(-c2ccc(CO)cc2)cn2c(-c3cccc(C(F)(F)F)c3)cnc12	none (no result: 697 NFkB inh, Hep lipid drop, Jurkat NFkB inh, Gli-Sufu antag)
C=CCNc1nc2c(c(=O)[nH]c(=O)n2C)n1CCOc1ccccc1	none
COC(=O)[C@@]1(Cc2ccc(F)cc2)[C@H]2c3cc(C(=O)N4CCCC4)n(CCCNc4ncc(C(F)(F)F)cc4Cl)c3C[C@H]2CN1C(=O)c1ccccc1	H9c2 TAG inh 78 | TAG conf 98
Cc1ccc(C)c(NC(=O)CN(C)C(=O)c2ccc(-c3cccc(C(F)(F)F)c3)o2)c1	none (no result: Hep lipid drop)
CCCCN(C(=O)c1c(C)noc1C)c1c(N)n(CCCC)c(=O)[nH]c1=O	none (no result: Hep lipid drop)
CCN(CC)CCn1c2c(c(SCC(=O)Nc3ccc(C)c(F)c3)nc1=O)CCCC2	H9c2 TAG inh 53 (no result: Hep lipid drop) | TAG conf inactive
COC(=O)c1ccc(COc2cccc3c2OC(C)(C)C3)cc1	none
CCn1nc(C)cc1-c1nnc(Sc2ncc([N+](=O)[O-])s2)n1C	none (no result: H9c2 TAG inh)
CCC(CC)NCc1ccc2c(c1)c1ccccc1n2CC	H9c2 TAG inh 52 | TAG conf inactive
CC(C)(C)OC(=O)N1CCN(c2ccc(NC(=O)Cn3nnc(-c4ccccc4)n3)cc2)CC1	H9c2 TAG inh 62, Hep lipid drop 84 | TAG conf inactive
COc1cc2c3c(c1)c(C1=NC(=S)NC1=O)c(O)n3C(C)(C)C=C2C	H9c2 TAG inh 83 | TAG conf 66
Cc1oc2c(cc(NS(=O)(=O)c3ccc(F)cc3)c3ccccc32)c1C(=O)O	none (no result: H9c2 TAG inh)
COc1cc(OC)cc(-c2nc3ccccc3s2)c1	none (no result: H9c2 TAG inh, Hep lipid drop)

High-throughput results from PubChem BioAssay.
